Experimental data pooled from the literature.
Lines come from different studies, so protocols differ.
RPS6KA5: Ribosomal protein S6 kinase alpha-5 (RPS6KA5, Homo sapiens, UniProt O75582)
RPS6KA5 N-terminal kinase domain: Ribosomal protein S6 kinase alpha-5, N-terminal kinase domain (RPS6KA5, Homo sapiens, UniProt O75582)
RPS6KA5 C-terminal kinase domain: Ribosomal protein S6 kinase alpha-5, C-terminal kinase domain (RPS6KA5, Homo sapiens, UniProt O75582)

O=c1[nH]c2ccccc2n1C1CCN(Cc2ccc(-c3[nH]c4cc5ncnc5cc4nc3-c3ccccc3)cc2)CC1  remaining signal (RPS6KA5; cell-free assay; 0.5 µM): 103%
Nc1ncc(-c2nc(N3CCOCC3)nc(N3CCOCC3)n2)c(C(F)F)n1  remaining binding (RPS6KA5 N-terminal kinase domain; binding, competition with immobilised ligand; 10 µM): 88%
Cc1nn(C)cc1-c1nc2c(N3CCN(Cc4ccc(Cl)cc4)CC3)c(Cl)cnc2[nH]1  remaining binding (RPS6KA5 C-terminal kinase domain; binding, competition with immobilised ligand; 1 µM): 100%
Cn1cncc1[C@@](O)(COc1ccc(C#N)cc1-c1ccc(OC(F)(F)F)cc1)c1ccc(C#N)cc1  remaining binding (RPS6KA5 N-terminal kinase domain; cell-free assay, competition with immobilised ligand; 1 µM): 88%
C#Cc1n[nH]c2c(-c3cn([C@@H](C)c4ccccc4)c(=O)[nH]c3=O)cc(F)cc12  inhibition (RPS6KA5; enzyme activity, inhibitor; 0.1 µM): -1.9%
CC(C)(C)c1cc(C=C(C#N)C#N)cc(Br)c1O  remaining activity (RPS6KA5; enzyme activity, inhibitor; 0.5 µM): 108%
Cn1cc(-c2cccc(N3CCc4c(sc5c4CC(C)(C)C5)C3=O)c2CO)cc(Nc2ccncn2)c1=O  inhibition (RPS6KA5; enzyme activity, inhibitor; 1 µM): 2%
N#CC1(c2ccccn2)CCN(Cc2cc(C(=O)O)c(=O)n3ccccc23)CC1  remaining binding (RPS6KA5 C-terminal kinase domain; cell-free assay, competition with immobilised ligand; 1 µM): 83%
C#Cc1n[nH]c2c(-c3cn([C@@H](C)c4ccccn4)c(=O)[nH]c3=O)cc(F)cc12  inhibition (RPS6KA5; enzyme activity, inhibitor; 0.1 µM): 2%
Cn1cc(-c2cc(F)cc(N3CCn4c(cc5c4CCCC5)C3=O)c2CO)cc(Nc2ccc(N3CCN(C4COC4)CC3)cn2)c1=O  inhibition (RPS6KA5; enzyme activity, inhibitor; 0.1 µM): 13%
